Measured values reported in ChEMBL document CHEMBL1127017.

Experiments:
[1] = biological target: T1, Progesterone receptor (Rattus norvegicus) (UniProt Q63449); assay: Relative binding affinity for progesterone receptor in a competitive radiometric binding assay relative to the affinity of R5020 as tracer
T1 sequence (whole entry): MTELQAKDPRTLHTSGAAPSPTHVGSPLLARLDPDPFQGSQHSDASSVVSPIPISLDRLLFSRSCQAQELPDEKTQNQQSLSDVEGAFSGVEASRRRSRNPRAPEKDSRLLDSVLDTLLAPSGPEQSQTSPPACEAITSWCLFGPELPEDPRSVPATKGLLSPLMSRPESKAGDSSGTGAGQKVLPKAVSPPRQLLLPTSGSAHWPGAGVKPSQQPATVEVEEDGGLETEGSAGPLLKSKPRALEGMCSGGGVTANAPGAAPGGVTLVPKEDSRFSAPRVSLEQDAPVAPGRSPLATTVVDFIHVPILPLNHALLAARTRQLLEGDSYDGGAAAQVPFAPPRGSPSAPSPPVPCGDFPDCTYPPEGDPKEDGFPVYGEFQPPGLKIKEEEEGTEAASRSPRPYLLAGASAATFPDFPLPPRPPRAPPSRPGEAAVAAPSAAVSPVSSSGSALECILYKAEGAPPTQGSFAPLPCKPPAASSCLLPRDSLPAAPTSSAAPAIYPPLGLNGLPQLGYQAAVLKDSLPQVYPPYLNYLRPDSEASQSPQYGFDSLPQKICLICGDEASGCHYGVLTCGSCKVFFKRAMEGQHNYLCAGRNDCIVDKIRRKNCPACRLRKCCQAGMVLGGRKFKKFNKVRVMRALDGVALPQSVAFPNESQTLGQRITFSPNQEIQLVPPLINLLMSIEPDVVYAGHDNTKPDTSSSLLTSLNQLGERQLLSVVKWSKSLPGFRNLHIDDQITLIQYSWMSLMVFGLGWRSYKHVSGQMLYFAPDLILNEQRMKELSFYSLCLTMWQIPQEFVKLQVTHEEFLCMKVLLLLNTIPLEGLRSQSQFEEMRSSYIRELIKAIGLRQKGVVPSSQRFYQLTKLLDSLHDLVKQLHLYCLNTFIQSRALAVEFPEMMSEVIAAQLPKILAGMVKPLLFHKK
Procedure, shortened: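 The R5020 standard is defined as 100%, and binding of other ligands is expressed as a percentage relative to it.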

[2] = biological target: T2, Mineralocorticoid receptor (Rattus norvegicus) (UniProt P22199); assay: Relative binding affinity for the rat kidney mineralocorticoid receptor (MR) relative to the affinity of aldosterone as tracer
T2 sequence (whole entry): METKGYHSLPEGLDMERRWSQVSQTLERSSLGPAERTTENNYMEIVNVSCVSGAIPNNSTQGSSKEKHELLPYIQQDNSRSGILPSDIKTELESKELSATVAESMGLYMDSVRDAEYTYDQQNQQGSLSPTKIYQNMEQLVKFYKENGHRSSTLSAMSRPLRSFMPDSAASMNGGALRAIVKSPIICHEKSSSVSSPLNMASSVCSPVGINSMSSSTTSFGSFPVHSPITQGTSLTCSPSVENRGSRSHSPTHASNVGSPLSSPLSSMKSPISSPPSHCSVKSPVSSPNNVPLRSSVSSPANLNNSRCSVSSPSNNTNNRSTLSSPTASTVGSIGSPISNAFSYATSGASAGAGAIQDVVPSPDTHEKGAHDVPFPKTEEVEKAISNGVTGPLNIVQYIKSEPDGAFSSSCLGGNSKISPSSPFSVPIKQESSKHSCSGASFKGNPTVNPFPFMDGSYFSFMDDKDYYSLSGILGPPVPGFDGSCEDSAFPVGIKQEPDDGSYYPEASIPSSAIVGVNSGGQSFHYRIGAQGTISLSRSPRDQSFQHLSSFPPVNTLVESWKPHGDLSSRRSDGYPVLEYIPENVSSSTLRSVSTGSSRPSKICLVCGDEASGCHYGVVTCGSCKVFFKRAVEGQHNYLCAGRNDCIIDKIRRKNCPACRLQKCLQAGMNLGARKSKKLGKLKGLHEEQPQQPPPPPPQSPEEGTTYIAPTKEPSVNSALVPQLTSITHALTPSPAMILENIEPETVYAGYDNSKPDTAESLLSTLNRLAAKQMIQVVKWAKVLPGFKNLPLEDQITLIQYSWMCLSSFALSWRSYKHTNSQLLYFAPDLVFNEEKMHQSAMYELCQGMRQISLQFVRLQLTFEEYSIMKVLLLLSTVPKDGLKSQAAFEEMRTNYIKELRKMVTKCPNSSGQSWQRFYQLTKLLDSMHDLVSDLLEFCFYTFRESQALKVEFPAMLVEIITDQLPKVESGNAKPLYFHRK

With CC(=O)[C@@]12OC(C)(c3c(F)c(F)c(F)c(F)c3F)O[C@@H]1CC1C3CCC4=CC(=O)CC[C@]4(C)C3CC[C@@]12C (some centres undefined) the relative binding affinity (RBA) [1] was 20 and the relative binding affinity (RBA) [2] was 0.65.
In the case of CC(=O)[C@@]12OC(C)(c3ccco3)OC1CC1C3CCC4=CC(=O)CC[C@]4(C)C3CC[C@@]12C (some centres undefined), the relative binding affinity (RBA) [1] is reported as 5.5.
CC(=O)[C@@]12OC(C)(c3ccccc3)O[C@@H]1C[C@H]1[C@@H]3CCC4=CC(=O)CC[C@]4(C)[C@H]3CC[C@@]12C (stereo in doubt; 16) gave a relative binding affinity (RBA) [1] of 16 and a relative binding affinity (RBA) [2] of 1.6.
CC(=O)[C@@]12OC(C)(c3c(F)c(F)c(N=[N+]=[N-])c(F)c3F)O[C@@H]1CC1C3CCC4=CC(=O)CC[C@]4(C)C3CC[C@@]12C (some centres undefined) showed a relative binding affinity (RBA) [1] of 14 and a relative binding affinity (RBA) [2] of 0.95.
Compound CC(=O)[C@@]12OC(C)(c3ccc(N=[N+]=[N-])cc3)O[C@@H]1CC1C3CCC4=CC(=O)CC[C@]4(C)C3CC[C@@]12C (stereo in doubt; 7) has a relative binding affinity (RBA) [1] of 0.18.
CC(=O)[C@@]12OC(C)(c3ccc(N)cc3)O[C@@H]1CC1C3CCC4=CC(=O)CC[C@]4(C)C3CC[C@@]12C (some centres undefined) was tested, and the relative binding affinity (RBA) [1] was 0.01.
Compound CC(=O)[C@@]12OC(C)(c3ccc(N=[N+]=[N-])cc3)O[C@@H]1CC1C3CCC4=CC(=O)CC[C@]4(C)C3CC[C@@]12C (stereo in doubt; 6) has a relative binding affinity (RBA) [1] of 15 and a relative binding affinity (RBA) [2] of 0.13.
With CC(=O)[C@@]12OC(C)(c3ccc(C(=O)c4ccccc4)cc3)O[C@@H]1CC1C3CCC4=CC(=O)CC[C@]4(C)C3CC[C@@]12C (some centres undefined) the relative binding affinity (RBA) [1] was 6.6 and the relative binding affinity (RBA) [2] was less than 0.003.
CC(=O)[C@@]12OC(C)(C)O[C@@H]1C[C@H]1[C@@H]3CCC4=CC(=O)CC[C@]4(C)[C@H]3CC[C@@]12C showed a relative binding affinity (RBA) [1] of 2.
CC(=O)[C@@]12OC(C)(c3ccc(F)cc3)O[C@@H]1CC1C3CCC4=CC(=O)CC[C@]4(C)C3CC[C@@]12C (stereo in doubt; 10) was tested, and the relative binding affinity (RBA) [1] was 53 and the relative binding affinity (RBA) [2] was 6.
Compound CC(=O)[C@@]12OC(C)(c3ccc(N=[N+]=[N-])c(I)c3)O[C@@H]1CC1C3CCC4=CC(=O)CC[C@]4(C)C3CC[C@@]12C (some centres undefined) has a relative binding affinity (RBA) [1] of 2.9.
Work on CC(=O)[C@@]12OC(C)(c3ccc(N=C=S)cc3)O[C@@H]1CC1C3CCC4=CC(=O)CC[C@]4(C)C3CC[C@@]12C (some centres undefined) yielded a relative binding affinity (RBA) [1] of 1.3 and a relative binding affinity (RBA) [2] of 0.09.
CC(=O)[C@@]12OC(C)(c3ccc(I)cc3)O[C@@H]1CC1C3CCC4=CC(=O)CC[C@]4(C)C3CC[C@@]12C (some centres undefined) showed a relative binding affinity (RBA) [1] of 25 and a relative binding affinity (RBA) [2] of 0.13.
For CC(=O)[C@H]1CC[C@H]2[C@@H]3CCC4=CC(=O)CC[C@]4(C)[C@H]3CC[C@]12C, the relative binding affinity (RBA) [1] was 13.
For CC(=O)[C@@]12OC(C)(c3ccccc3)O[C@@H]1C[C@H]1[C@@H]3CCC4=CC(=O)CC[C@]4(C)[C@H]3CC[C@@]12C (stereo in doubt; 17), the relative binding affinity (RBA) [1] was 1.2.
In the case of CC(=O)[C@@]12OC(C)(c3ccc(F)cc3)O[C@@H]1CC1C3CCC4=CC(=O)CC[C@]4(C)C3CC[C@@]12C (stereo in doubt; 11), the relative binding affinity (RBA) [1] is reported as 0.56.
